In series [1] the test system is RAW264.7. The experiment in a line: Cytotoxicity against LPS-stimulated mouse RAW264.7 cells at 100 uM after 24 hrs by MTT assay. Type of series: cell-based. To be noted: raw264.7, 24 h. The procedure, abridged:
(§1)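 Viability of RAW264.7 cells (1.5 × 10^5 cells/mL) after 24 h exposure to LPS (1 µg/mL) plus test sample, by MTT. MTT added for 4 h, formazan dissolved in DMSO, absorbance 540 nm. Means ± SD of duplicate (50, 100 µM) or triplicate (other concentrations) experiments.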

For series [2], the system named is RAW264.7. Description: Cytotoxicity against LPS-stimulated mouse RAW264.7 cells at 50 uM after 24 hrs by MTT assay. The class given is cell-based. The settings on record: raw264.7, 24 h. The method in brief:
as §1
(In general: Tetrazolium dyes change colour on reduction, which living cells bring about.)

Series [3] has as its system RAW264.7. The experiment in a line: Antiinflammatory activity in LPS-stimulated mouse RAW264.7 cells assessed as inhibition of IL6 production at 50 uM after 24 hrs by ELISA. Type of series: functional, cell-based. The procedure, abridged: (§2)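 RAW264.7 cells at 1.5 × 10^5 cells/mL, pre-incubated 18 h in 24-well plates, then stimulated with LPS (1 µg/mL) alone or with test samples for 24 h. Samples dissolved in EtOH diluted with DMEM, solvent ≤0.1% final. NO in supernatant by Griess reagent (10 min, room temperature, light protected, absorbance 540 nm); IL-6 and TNF-α by ELISA. Mean ± SD.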
(ELISA stands for enzyme-linked immunosorbent assay.)

Series [4] has as its system RAW264.7. The experiment in a line: Antiinflammatory activity in LPS-stimulated mouse RAW264.7 cells assessed as inhibition of NO production at 50 uM after 24 hrs by Griess reagent method. The class given is functional, cell-based. The method in brief: (§3)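 Conditions used at 50 and 100 µM: RAW264.7 cells (1.5 × 10^5 cells/mL) stimulated with LPS (1 µg/mL) alone or with samples for 24 h. Supernatant NO measured by Griess reagent, absorbance 540 nm; IL-6 and TNF-α by ELISA. Means ± SD of duplicate experiments; blank and LPS-only controls.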
Background: The Griess reaction detects nitrite, a stable product of nitric oxide.

Series [5] has as its system RAW264.7. The experiment in a line: Antiinflammatory activity in LPS-stimulated mouse RAW264.7 cells assessed as inhibition of NO production at 100 uM after 24 hrs by Griess reagent method. Type of series: functional, cell-based. The procedure, abridged:
as §3

Series [6] concerns RAW264.7. The experiment in a line: Antiinflammatory activity in LPS-stimulated mouse RAW264.7 cells assessed as inhibition of TNFalpha production at 50 uM after 24 hrs by ELISA. The class given is functional, cell-based. The method in brief: as §3
The test system of series [7] is RAW264.7. The experiment in a line: Antiinflammatory activity in LPS-stimulated mouse RAW264.7 cells assessed as inhibition of NO production at 12.5 uM after 24 hrs by Griess reagent method. The class given is functional, cell-based. The procedure, abridged: as §2
The test system of series [8] is RAW264.7. Description: Antiinflammatory activity in LPS-stimulated mouse RAW264.7 cells assessed as inhibition of NO production after 24 hrs by Griess reagent method. Type of series: functional, cell-based. The method in brief: as §2
Series [9] deals with RAW264.7. The experiment in a line: Antiinflammatory activity in LPS-stimulated mouse RAW264.7 cells assessed as inhibition of IL6 production at 12.5 uM after 24 hrs by ELISA. Type of series: functional, cell-based. The method in brief: as §2
For series [10], the system named is RAW264.7. The experiment in a line: Antiinflammatory activity in LPS-stimulated mouse RAW264.7 cells assessed as inhibition of NO production at 25 uM after 24 hrs by Griess reagent method. The class given is functional, cell-based. The method in brief: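 Test samples at 12.5 and 25.0 µM with LPS (1 µg/mL) on RAW264.7 cells (1.5 × 10^5 cells/mL) for 24 h. NO read by Griess method, IL-6 and TNF-α by ELISA. Means ± SD of triplicate experiments.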

Series [11] relates to RAW264.7. The experiment in a line: Antiinflammatory activity in LPS-stimulated mouse RAW264.7 cells assessed as inhibition of IL6 production at after 24 hrs by ELISA. Type of series: functional, cell-based. The procedure, abridged: as §2
The test system of series [12] is RAW264.7. The experiment in a line: Antiinflammatory activity in LPS-stimulated mouse RAW264.7 cells assessed as inhibition of TNFalpha production at 12.5 uM after 24 hrs by ELISA. Type of series: functional, cell-based. The procedure, abridged:
as §2

The subject of series [13] is RAW264.7. Description: Antiinflammatory activity in LPS-stimulated mouse RAW264.7 cells assessed as inhibition of TNFalpha production after 24 hrs by ELISA. The class given is functional, cell-based. The procedure, abridged:
as §2

The test system of series [14] is RAW264.7. Description: Cytotoxicity against LPS-stimulated mouse RAW264.7 cells at 10 uM after 24 hrs by MTT assay. The class given is cell-based. To be noted: raw264.7, 24 h. The method in brief:
as §1

Series [15] concerns RAW264.7. Description: Antiinflammatory activity in LPS-stimulated mouse RAW264.7 cells assessed as inhibition of NO production at 6.25 uM after 24 hrs by Griess reagent method. Type of series: functional, cell-based. The method in brief:
(§4)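 NO series at 3.12, 6.25 and 12.5 µM: RAW264.7 cells (1.5 × 10^5 cells/mL) co-treated with LPS (1 µg/mL) for 24 h; nitrite by Griess reagent. Means ± SD of triplicate experiments.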

Series [16] relates to RAW264.7. The experiment in a line: Antiinflammatory activity in LPS-stimulated mouse RAW264.7 cells assessed as inhibition of NO production at 10 uM after 24 hrs by Griess reagent method. Type of series: functional, cell-based. The procedure, abridged:
(§5)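 Samples and prostaglandin references tested at 10 and 30 µM alongside LPS (1 µg/mL) in RAW264.7 cells (1.5 × 10^5 cells/mL), 24 h; NO by Griess reagent. Triplicate experiments, means ± SD.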

Series [17] concerns RAW264.7. Description: Cytotoxicity against LPS-stimulated mouse RAW264.7 cells at 25 uM after 24 hrs by MTT assay. The settings on record: raw264.7, 24 h. The class given is cell-based. The method in brief:
as §1

Series [18] deals with RAW264.7. The experiment in a line: Antiinflammatory activity in LPS-stimulated mouse RAW264.7 cells assessed as inhibition of NO production at 3.12 uM after 24 hrs by Griess reagent method. Type of series: functional, cell-based. The procedure, abridged: as §4
The subject of series [19] is RAW264.7. The experiment in a line: Cytotoxicity against LPS-stimulated mouse RAW264.7 cells at 12.5 uM after 24 hrs by MTT assay. Type of series: cell-based. To be noted: raw264.7, 24 h. The procedure, abridged: as §1
Series [20] deals with RAW264.7. Description: Antiinflammatory activity in LPS-stimulated mouse RAW264.7 cells assessed as inhibition of NO production at 30 uM after 24 hrs by Griess reagent method. The class given is functional, cell-based. The procedure, abridged:
as §5

Series [21] relates to RAW264.7. The experiment in a line: Cytotoxicity against LPS-stimulated mouse RAW264.7 cells at 6.25 uM after 24 hrs by MTT assay. Type of series: cell-based. To be noted: raw264.7, 24 h. The method in brief:
as §1

Series [22] has as its system RAW264.7. Description: Cytotoxicity against LPS-stimulated mouse RAW264.7 cells at 3.12 uM after 24 hrs by MTT assay. The settings on record: raw264.7, 24 h. The class given is cell-based. The procedure, abridged:
as §1

Calls of active or inactive are those of the source. The calls are words filed in the database; no cut-off is given here.

As to `CC/C=C\CC1C(=O)C(C(=O)OC)=CC1CC(=O)OC` (stereo not given), the Activity result in series [1] and in [2] was “Toxic” throughout. In addition, the result in series [3], in series [4], in series [5] and in series [6] was Active.
For the compound `CC/C=C\CC1C(=O)C(Cl)=CC1CC(=O)O` (stereo not given), the result in [7], in series [9], in series [10] and in [12] was Active. Moreover, the Activity result in [8], in series [11] and in [13] was “Dose-dependent effect” in each case.
With `CCCCCC1C(=O)C(Cl)=CC1CC(=O)O` (stereo not given), the result in series [7], in series [9], in series [10] and in series [12] was Active. The Activity result in [8], in series [11] and in series [13] was “Dose-dependent effect” in each case.
On to `CCCCCC1C(=O)C=CC1CC(=O)NC(C)C` (stereo not given), for which the outcome in [7], in [9], in [10] and in series [12] was Active. In addition, the Activity entry in series [8], in series [11] and in series [13] was “Dose-dependent effect” in each case.
For the compound `CC/C=C\CC1C(=O)C=CC1CC(=O)OC` (stereo not given), the result in [7], in series [9], in series [3], in series [4], in series [10] and in [5] was Active. Moreover, the outcome in series [6] and in series [12] was Active. The Activity result in series [1] was “Toxic”; in series [8], “Dose-dependent effect”; in series [2], “Toxic”; in series [11] it was “Dose-dependent effect”; in [13] it was “Dose-dependent effect”.
In the case of `CC/C=C\CC1C(=O)C(I)=CC1CC(=O)OC` (stereo not given), the Activity entry in [8], in series [11] and in series [13] was “Dose-dependent effect” in each case.
Consider `CC/C=C\CC1C(=O)C(Br)=CC1CC(=O)OC` (stereo not given), for which the Activity result in series [14] was “Toxic”; in [8], “Dose-dependent effect”; in [17], “Toxic”; in series [11], “Dose-dependent effect”; in [19] it was “Toxic”; in series [21], “Non-toxic”. For the same compound, the Activity result in [13] is “Dose-dependent effect”; in series [22] it was “Non-toxic”. Further, the result in series [15], in [16], in series [18] and in series [20] was Active.
Consider `CC/C=C\CC1C(=O)CCC1CC(=O)OC` (stereo not given) [METHYL JASMONATE], for which the Activity result in series [1] and in [2] was “Toxic” each time. Moreover, the outcome in series [3], in series [4], in [5] and in series [6] was Active.
As to `CCCCCC1C(=O)C=CC1CC(=O)NCCO` (stereo not given), the result in [7], in [9], in [10] and in series [12] was Active. The Activity entry in series [8], in [11] and in series [13] was “Dose-dependent effect” throughout.
For `CCCCCC1C(=O)C(I)=CC1CC(=O)OC` (stereo not given), the Activity entry in series [8], in series [11] and in series [13] was “Dose-dependent effect” throughout.
For `CC/C=C\CC1C(=O)C=CC1CC(=O)NCCO` (stereo not given), the result in series [7], in [9], in [10] and in series [12] was Active. For the same compound, the Activity result in series [8], in series [11] and in series [13] was “Dose-dependent effect” each time.
As to `CC/C=C\CC1C(=O)C(Cl)=CC1CC(=O)OC` (stereo not given), the Activity entry in series [8], in [11] and in series [13] was “Dose-dependent effect” in each case. The outcome in series [16], in series [10] and in series [20] was Active.
Consider `CC/C=C\CC1C(=O)C=CC1CC(=O)O` (stereo not given), for which the result in series [7], in [9], in [10] and in series [12] was Active. The Activity result in [8], in [11] and in series [13] was “Dose-dependent effect” throughout.
For `CCCCCC1C(=O)C=CC1CC(=O)O` (stereo not given), the result in [7], in series [9], in [10] and in series [12] was Active. Besides, the Activity result in [8], in [11] and in series [13] was “Dose-dependent effect” throughout.
`CC/C=C\CC1C(=O)C=CC1CC(=O)NC(C)C` (stereo not given): the outcome in [7], in series [9], in [10] and in series [12] was Active. Moreover, the Activity entry in series [8], in series [11] and in series [13] was “Dose-dependent effect” each time.
As for `CCCCCC1C(=O)C(Cl)=CC1CC(=O)OC` (stereo not given), the Activity entry in series [8], in [11] and in series [13] was “Dose-dependent effect” in each case. Also, the result in series [16], in series [10] and in series [20] was Active.
Consider `CCCCCC1C(=O)C=CC1CC(=O)OC` (stereo not given), for which the Activity entry in [8], in [11] and in series [13] was “Dose-dependent effect” in each case.
As to `CC/C=C\CC1C(=O)C(C#N)=CC1CC(=O)OC` (stereo not given), the Activity entry in series [1] and in series [2] was “Toxic” each time. Further, the outcome in series [3], in series [4], in [5] and in series [6] was Active.

Source of the values: ChEMBL document CHEMBL1152203, “New jasmonate analogues as potential anti-inflammatory agents” (Bioorg Med Chem, 2008).
